From ChEMBL document CHEMBL1125592, “Calcium channel blocking and positive inotropic activities of ethyl 5-cyano-1,4-dihydro-6-methyl-2-[(phenylsulfonyl)methyl]-4-aryl-3- pyridine-carboxylate and analogues. Synthesis and structure-activity relationships” (J Med Chem, 1991)

What was measured:
[1] = target: Voltage-gated L-type calcium channel (Rattus norvegicus, UniProt P22002+Q02485+P27732); experiment: Affinity to bind dihydropyridine receptor (DHP receptor) by inhibiting the radioligand [3H]nitrendipine; format: protein assay
Procedure, shortened: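 [3H]nitrendipine displacement, rat brain cortical membranes. Each compound first screened at 1000 nM; if inhibition exceeded 40%, a four- to seven-point curve with unlabeled compound was run. IC50 generally mean of two experiments, each in triplicate. ">1000 nM" means under 40% inhibition of control binding at 1000 nM.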

Rattus norvegicus [2] = species: Rattus norvegicus; experiment: Cardiovascular activity in isolated rat heart, concentration producing 25% increase in CF (cardiac flow).; format: functional
Procedure, shortened: (§1)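 Isolated Langendorff-perfused rat heart. Coronary flow (CF), LV +dP/dtmax and heart rate recorded during exposure to test agent. Value is the concentration giving a 25% rise in CF or in LV +dP/dtmax, mean ± SE. At least two hearts per compound.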

Rattus norvegicus [3] = species: Rattus norvegicus; experiment: Cardiovascular activity in isolated rat heart, concentration producing 25% increase in LV + dP/dtmax.; format: functional; procedure, shortened: as §1

Row | Compound | IC50 [1] [nM] | EC25 (Rattus norvegicus [2]) [nM] | EC25 (Rattus norvegicus [3]) [nM]
1 | CCO/C(O)=C1\C(CSc2ccncc2)=NC(C)=C(C#N)C1c1cccc(Cl)c1Cl (stereo not given) | 1400 | – | –
2 | CCO/C(O)=C1\C(C[S+]([O-])c2ccccc2)=NC(C)=C(C#N)C1c1ccco1 (stereo not given) | > 1000 | – | –
3 | CCO/C(O)=C1\C(CSc2ccccc2)=NC(C)=C(C#N)C1c1ccccc1 (stereo not given) | > 1000 | – | –
4 | CCOC(=O)C1=C(C)N=C(C[S+]([O-])c2ccc(OC)cc2)/C(=C(/O)OCC)C1c1ccccc1C(F)(F)F (stereo in doubt; 8b) | 18 | – | –
5 | CCOC(=O)C1=C(C)N=C(CSc2ccncc2)/C(=C(/O)OCC)C1c1ccccc1C(F)(F)F (stereo not given) | 32.5 | – | –
6 | CCO/C(O)=C1\C(CS(=O)(=O)c2ccccc2)=NC(C)=C(C#N)C1C1CCCCC1 (stereo not given) | > 1000 | 520 | 1090
7 | CCO/C(O)=C1\C(CSc2ccccc2)=NC(C)=C(C#N)C1c1ccccn1 (stereo not given) | > 1000 | – | –
8 | CC1=C(C#N)C(c2ccccc2C(F)(F)F)C(C(=O)O)=C(CSc2ccccc2)N1 (stereo not given) | > 1000 | – | –
9 | CCO/C(O)=C1\C(CSc2ccncc2)=NC(C)=C(C#N)C1c1ccccc1Cl (stereo not given) | 366 | – | –
10 | CCOC(=O)C1=C(C)N=C(CSc2ccccn2)/C(=C(/O)OCC)C1c1ccccc1C(F)(F)F (stereo not given) | 51 | – | –
11 | CCO/C(O)=C1\C(C[S+]([O-])c2ccccc2)=NC(C)=C(C#N)C1C1CCCCC1 (stereo not given) | > 1000 | – | –
12 | CCO/C(O)=C1\C(C(C)S(=O)(=O)c2ccccc2)=NC2=C(C(=O)CCC2)C1c1ccccc1C(F)(F)F (stereo not given) | – | 1400 | <100
13 | CCOC(=O)C1=C(C[S+]([O-])c2ccccc2)N(C)C(C)=C(C#N)C1c1ccccc1C(F)(F)F (stereo not given) | > 1000 | – | –
14 | CCO/C(O)=C1\C(CS(=O)(=O)c2ccncc2)=NC(C)=C(C#N)C1c1ccccc1C (stereo not given) | 1410 | – | –
15 | CCCCc1ccc(S(=O)(=O)CC2=NC(C)=C(C#N)C(c3ccccc3C(F)(F)F)/C2=C(\O)OCC)c(C)c1 (stereo not given) | > 1000 | – | –
16 | CCOC(=O)C1=C(C)N=C(C[S+]([O-])c2ccccn2)/C(=C(/O)OCC)C1c1ccccc1C(F)(F)F (stereo not given) | 10 | – | –
17 | CCOC(=O)C1=C(C)N=C(C[S+]([O-])c2ccncc2)/C(=C(/O)OCC)C1c1ccccc1C(F)(F)F (stereo not given) | 37.4 | – | –
18 | CCO/C(O)=C1\C(C[S+]([O-])c2ccccc2)=NC(C)=C(C#N)C1c1ccccc1OC(F)F (stereo not given) | > 1000 | – | –
19 | CCOC(=O)C1=C(CSc2ccccc2)N(CCN(CC)CC)C(C)=C(C#N)C1c1ccccc1C(F)(F)F (stereo not given) | 1000 | – | –
20 | CCOC(=O)C1=C(C)N=C(C[S+]([O-])c2ccccc2)/C(=C(/O)OCC)C1c1ccccc1C(F)(F)F (stereo not given) | 27 | – | –
21 | CCO/C(O)=C1\C(CS(=O)(=O)c2ccccc2)=NC(C)=C(C#N)C1c1cccc[n+]1[O-] (stereo not given) | > 1000 | – | –
22 | CCO/C(O)=C1\C(CSc2ccncc2)=NC(C)=C(C#N)C1c1ccccn1 (stereo not given) | > 1000 | – | –

Row | Compound | IC50 [1] [nM] | EC25 (Rattus norvegicus [2]) [nM] | EC25 (Rattus norvegicus [3]) [nM]
23 | CCOC(=O)C1=C(C[S+]([O-])c2ccccc2)NC(C)=C(C#N)C1c1ccccc1C(F)(F)F (stereo in doubt; 29a) | 1600 | – | 120
24 | CCO/C(O)=C1\C(CS(=O)(=O)c2ccccc2)=NC(C)=C(C#N)C1c1ccccn1 (stereo not given) | > 1000 | – | –
25 | CCOC(=O)C1=C(C)N=C(CSc2ccccc2)/C(=C(/O)OCC)C1c1cccnc1 (stereo not given) | 523 | – | –
26 | CCO/C(O)=C1\C(CSc2ccccc2)=NC(C)=C(C#N)C1c1ccco1 (stereo not given) | 1354 | – | –
27 | CCOC(=O)C1=C(C)NC(C[S+]([O-])c2ccccc2C)=C(C(=O)OCC)C1c1ccccc1C(F)(F)F (stereo in doubt; 10a) | 160 | – | –
28 | CC1=C(C#N)C(c2ccccc2C(F)(F)F)C(C(=O)O)=C(C[S+]([O-])c2ccccc2)N1 (stereo not given) | > 1000 | – | –
29 | CCOC(=O)C1=C(C[S+]([O-])c2ccccc2)NC(C)=C(C#N)C1c1cccc([N+](=O)[O-])c1 (stereo in doubt; 32b) | > 1000 | – | 3000
30 | CCO/C(O)=C1\C(CS(=O)(=O)c2ccccc2)=NC(C)=C(C#N)C1c1cccnc1 (stereo not given) | > 1000 | – | –
31 | CCOC(=O)C1=C(CS(=O)(=O)c2ccccc2)N(C)C2=C(C(=O)CCC2)C1c1ccccc1C(F)(F)F (stereo not given) | – | 180 | <100
32 | CCO/C(O)=C1\C(C[S+]([O-])c2ccccc2)=NC(C)=C(C#N)C1c1ccccn1 (stereo not given) | > 1000 | – | –
33 | CCO/C(O)=C1\C(CS(=O)(=O)c2ccccc2)=NC(C)=C(C#N)C1c1ccco1 (stereo not given) | 254 | – | –
34 | CCOC(=O)C1=C(C)N=C(C[S+]([O-])c2ccc(OC)cc2)/C(=C(/O)OCC)C1c1ccccc1C(F)(F)F (stereo in doubt; 8a) | 21 | – | –
35 | CC1=C(C#N)C(c2ccccc2C(F)(F)F)/C(=C(\O)OCC(O)CO)C(CS(=O)(=O)c2ccccc2)=N1 (stereo not given) | > 1000 | – | –
36 | CCOC(=O)C1=C(C)N=C(C[S+]([O-])c2ccccc2)/C(=C(/O)OCC)C1c1cccnc1 (stereo not given) | > 1000 | – | –
37 | CCO/C(O)=C1\C(CS(=O)(=O)c2ccncc2)=NC(C)=C(C#N)C1c1ccccc1Cl (stereo not given) | 713 | – | –
38 | CC1=C(C#N)C(c2ccccc2C(F)(F)F)/C(=C(\O)OCCN2CCOCC2)C(C[S+]([O-])c2ccccc2)=N1 (stereo not given) | > 1000 | – | –
39 | CCO/C(O)=C1\C(CSc2ccccc2)=NC(C)=C(C#N)C1c1cccc([N+](=O)[O-])c1 (stereo not given) | 870 | – | –
40 | CCOC(=O)C1=C(C[S+]([O-])c2ccccc2)NC(C)=C(C#N)C1c1cccc([N+](=O)[O-])c1 (stereo in doubt; 32a) | > 1000 | – | 2500
41 | CCOC(=O)C1=C(C)NC(C[S+]([O-])c2ccccc2C)=C(C(=O)OCC)C1c1ccccc1C(F)(F)F (stereo in doubt; 10b) | 170 | – | –
42 | CCO/C(O)=C1\C(CS(=O)(=O)c2ccccc2)=NC(C)=C(C#N)C1c1ccccc1Cl (stereo not given) | 720 | – | –
43 | CCO/C(O)=C1\C(C[S+]([O-])c2ccccc2)=NC(C)=C(C#N)C1c1ccccc1 (stereo not given) | > 1000 | – | –
44 | CCO/C(O)=C1\C(CS(=O)(=O)c2ccncc2)=NC(C)=C(C#N)C1c1cccc(Cl)c1Cl (stereo not given) | 434 | – | –

Further lines, with some results ahead:

Row | IC50 [1] [nM] | Compound | EC25 (Rattus norvegicus [2]) [nM] | EC25 (Rattus norvegicus [3]) [nM]
45 | 580 | C=CCO/C(O)=C1\C(CS(=O)(=O)c2ccccc2)=NC(C)=C(C#N)C1c1ccccc1C(F)(F)F (stereo not given) | <100 | 300
46 | 71 | CCO/C(O)=C1\C(CSc2ccc(OC)cc2)=NC(C)=C(C#N)C1c1ccccc1C(F)(F)F (stereo not given) | – | –
47 | 1000 | CO/C(O)=C1\C(CSc2ccccc2)=NC(C)=C(C#N)C1c1ccccc1C(F)(F)F (stereo not given) | – | –
48 | 1000 | CC1=C(C#N)C(c2ccccc2C(F)(F)F)/C(=C(\O)OCCO)C(C[S+]([O-])c2ccccc2)=N1 (stereo not given) | – | –
49 | > 1000 | CCO/C(O)=C1\C(CSc2ccccc2Cl)=NC(C)=C(C#N)C1c1ccccc1C(F)(F)F (stereo not given) | – | –
50 | 1000 | CC1=C(C#N)C(c2ccccc2C(F)(F)F)/C(=C(\O)OCCC#N)C(CSc2ccccc2)=N1 (stereo not given) | – | –
51 | 49 | CCOC(=O)C1=C(C)N=C(CSc2ccccc2C)/C(=C(/O)OCC)C1c1ccccc1C(F)(F)F (stereo not given) | – | –
52 | 69 | CCO/C(O)=C1\C(CSc2ccc(Cl)c(Cl)c2)=NC(C)=C(C#N)C1c1ccccc1C(F)(F)F (stereo not given) | – | –
53 | 267 | CCO/C(O)=C1\C(CSc2ccccc2F)=NC(C)=C(C#N)C1c1ccccc1C(F)(F)F (stereo not given) | – | –
54 | 580 | C=CCO/C(O)=C1\C(CSc2ccccc2)=NC(C)=C(C#N)C1c1ccccc1C(F)(F)F (stereo not given) | – | –
55 | > 1000 | CCO/C(O)=C1\C(CSc2ccccn2)=NC(C)=C(C#N)C1c1ccccc1C(F)(F)F (stereo not given) | – | –
56 | 681 | CCO/C(O)=C1\C(C[S+]([O-])c2ccc(Cl)c(Cl)c2)=NC(C)=C(C#N)C1c1ccccc1C(F)(F)F (stereo not given) | – | –
57 | 1.6 | CCOC(=O)C1=C(C)N=C(CSc2ccccc2)/C(=C(/O)OCC)C1c1ccccc1C(F)(F)F (stereo not given) | – | –
58 | > 1000 | CCO/C(O)=C1\C(C[S+]([O-])c2ccc(NC(C)=O)cc2)=NC(C)=C(C#N)C1c1ccccc1C(F)(F)F (stereo not given) | – | –
59 | 1900 | CCO/C(O)=C1\C(C[S+]([O-])c2ccccn2)=NC(C)=C(C#N)C1c1ccccc1C(F)(F)F (stereo not given) | – | –
60 | > 1000 | CCCCc1ccc(SCC2=NC(C)=C(C#N)C(c3ccccc3C(F)(F)F)/C2=C(\O)OCC)c(C)c1 (stereo not given) | – | –
61 | 36 | CCO/C(O)=C1\C(CSc2ccccc2Cl)=NC(C)=C(C(=O)OC)C1c1ccccc1C(F)(F)F (stereo not given) | – | –
62 | 450 | CCO/C(O)=C1\C(CSc2ccccc2)=NC(C)=C(C#N)C1c1ccccc1C(F)(F)F (stereo not given) | – | –
63 | > 1000 | CCO/C(O)=C1\C(C[S+]([O-])c2ccc(Cl)cc2)=NC(C)=C(C#N)C1c1ccccc1C(F)(F)F (stereo not given) | – | –
64 | 1000 | CCO/C(O)=C1\C(CSc2ccncc2)=NC(C)=C(C#N)C1c1ccccc1C(F)(F)F (stereo not given) | – | –
65 | > 1000 | CCO/C(O)=C1\C(CSc2ccccc2C)=NC(C)=C(C#N)C1c1ccccc1C(F)(F)F (stereo not given) | – | –
66 | 100 | CCO/C(O)=C1\C(CSc2ccc(Cl)cc2)=NC(C)=C(C#N)C1c1ccccc1C(F)(F)F (stereo not given) | – | –
